How the values were obtained:
patients with RA = settings: cited from earlier work
[1] = tested on: murine collagen–induced arthritis model; settings: cited from earlier work
BTK = BTK (Homo sapiens, UniProt Q06187); assay: BTK occupancy test in peripheral blood mononuclear cells; type: in vivo
How it was run: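 PBMC BTK occupancy measured by duplexed homogeneous TR-FRET, reading free and total BTK in the same well. LLOQ was 12 ng/mL; baselines below it were excluded. Study #1 used days 8 and 17, with day-8 predose as baseline. Study #2 sampled at baseline, days 1–7 and up to 120 h post-last-dose, or at PK timepoints. Covalent binding model with BTK-synthesis feedback (ksyn); NONMEM FOCE-I; bootstrap.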

subjects with RA = assay: Exploratory efficacy in study #2, part B; type: in vivo, human; settings: 20 mg q.d.
How it was run: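 RA subjects in phase I part B were assessed at day 1 predose, week 2 and week 4. End points were plasma hsCRP and tender joint count 68 within the ACR core set. Each end point was regressed linearly against model-predicted time above 90% BTK occupancy over a 24-hour dosing interval.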

[2] = Plasma PK of tirabrutinib in two phase I studies; type: in vivo; settings: human, oral
Population PK model = type: in vivo, human
How it was run: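 Plasma drug was measured by validated LC-MS/MS with an isotopically labeled internal standard (LLOQ 1.0 ng/mL). Pooled data came from healthy and RA subjects in two phase I studies. The model was two-compartment with first-order absorption, lag time and relative bioavailability, with IIV on CL/F, Vc/F and ka. Fitting used NONMEM FOCE-I. Covariates were screened on CL/F, Vc/F and ka, and bootstrap gave CIs.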

[3] = cited from earlier work
[4] = bootstrap (N = 1000) final model median estimate
[5] = final PopPK model estimate (RSE%)

Sequence of BTK (Q06187 whole entry): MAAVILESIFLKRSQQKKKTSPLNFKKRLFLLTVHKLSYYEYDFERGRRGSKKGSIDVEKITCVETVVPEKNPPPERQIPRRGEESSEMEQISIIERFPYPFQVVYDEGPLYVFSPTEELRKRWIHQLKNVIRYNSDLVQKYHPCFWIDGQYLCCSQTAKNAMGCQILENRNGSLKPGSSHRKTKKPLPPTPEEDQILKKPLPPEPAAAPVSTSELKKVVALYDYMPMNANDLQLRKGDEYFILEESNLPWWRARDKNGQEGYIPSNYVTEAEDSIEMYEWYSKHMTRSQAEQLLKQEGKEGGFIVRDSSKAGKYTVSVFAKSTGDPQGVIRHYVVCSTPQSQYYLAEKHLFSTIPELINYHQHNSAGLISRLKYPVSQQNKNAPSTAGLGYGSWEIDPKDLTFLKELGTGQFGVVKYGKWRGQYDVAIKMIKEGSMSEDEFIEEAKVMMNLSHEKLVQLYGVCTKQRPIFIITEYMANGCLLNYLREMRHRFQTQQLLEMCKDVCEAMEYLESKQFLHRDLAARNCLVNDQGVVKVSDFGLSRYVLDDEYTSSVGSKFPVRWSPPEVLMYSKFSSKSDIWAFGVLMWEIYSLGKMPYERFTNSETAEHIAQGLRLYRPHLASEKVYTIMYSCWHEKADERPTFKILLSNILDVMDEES

C[C@H]1CN(C2COC2)CCN1c1ccc(Nc2cc(-c3ccnc(N4CCn5c(cc6c5CC(C)(C)C6)C4=O)c3CO)cn(C)c2=O)nc1 [fenebrutinib]
efficacy in moderate-to-severe RA (patients with RA): comparable with adalimumab | BTK inhibition achieved by the efficacious doses (patients with RA; subjects with RA): 90%

CC#CC(=O)N1CC[C@@H](n2c(=O)n(-c3ccc(Oc4ccccc4)cc3)c3c(N)ncnc32)C1 [tirabrutinib, Tirabrutinib]
arthritis severity and bone damage [1]: dose‐dependent inhibition | Feedback rate constant on protein synthesis from BTK inhibition, ksyn (BTK; [4]): -0.0290 h⁻¹ | Feedback rate constant on protein synthesis from BTK inhibition, ksyn (BTK; final PK/PD model estimate (RSE%)): −0.0301 (59) h^−1 | BTK suppression after multiple dosing (BTK; model and observed fBTK): maintained through a 24‐hour dosing interval | change in TJC68 (subjects with RA; week 4 visit): small numerical decrease | change in hsCRP levels (subjects with RA; week 4 visit): small numerical decrease | effects on disease-related outcomes (subjects with RA; exploratory efficacy analysis): modest effects | half-life [2]: 6.2 to 7.3 h | Absorption lag time (Population PK model; [4]): 0.465 h | Absorption rate constant, ka (Population PK model; [4]): 0.811 h⁻¹ | Apparent oral clearance, CL/F (Population PK model; [4]): 62.5 L/h | Apparent oral volume, Vc/F (Population PK model; [4]): 357 L | IIV of CL/F (Population PK model; [4]): 27.1% | IIV of Vc/F (Population PK model; [4]): 53.7% | IIV of ka (Population PK model; [4]): 89.6% | Influence of age on ka (Population PK model; [4]): –1.74 | Absorption lag time (Population PK model; [5]): 0.465 (1) h | Absorption rate constant, ka (Population PK model; [5]): 0.800 (14) h^−1 | Apparent oral clearance, CL/F (Population PK model; [5]): 62.6 (4) L/h | Apparent oral volume, Vc/F (Population PK model; [5]): 357 (7) L | IIV of ka (Population PK model; [5]): 93.4 (13) % | Influence of age on ka (Population PK model; final PopPK model estimate (RSE%), covariate exponent): –1.74 (26) | dose proportionality of pharmacokinetics ([3]; 20-to-320 mg dose range): dose‐proportional | tolerability ([3]; patients with B-cell malignancies, 20 to 480 mg q.d.): generally well‐tolerated | absorption following oral administration ([3]; phase I dose escalation study): rapidly absorbed

C=CC(=O)Nc1cccc(Nc2nc(Nc3ccc(OCCOC)cc3)ncc2F)c1 [spebrutinib]
disease markers in patients with active RA (patients with RA): reduce disease markers

Reference: article PMC9298258 (Clinical Pharmacology and Therapeutics, 2021)
